# Laboratory results from ChEMBL document CHEMBL1131066, “2-Substituted aminopyrido[2,3-d]pyrimidin-7(8H)-ones. structure-activity relationships against selected tyrosine kinases and in vitro and in vivo anticancer activity” (J Med Chem, 1998).
# Columns and labels:
# MCF7 [1] = test: Net reduction in tumor burden between first and last treatments of MCF-7 cells in mice at 5 mg/kg peroral dose, days 1-15 administration; type: functional, Mus musculus; conditions: route oral
# Method in brief: (§1)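 NCr nu/nu nude mice (18–22 g, 6–8 per group, randomized) had tumor fragments, kept by serial passage in nude mice, implanted in the right axilla on day 0. Mice were dosed by average cage weight on the listed days, over a range from toxic to ineffective doses. Vehicle was 50 mM sodium lactate pH 4.0 or 0.5% methyl cellulose suspension. Net log cell kill was taken between first and last treatments.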
# Mus musculus [2] = test: Ratio of treated and control PDGF-transfected mouse fibroblast tumor mass in mice at 12 mg/kg peroral dose, days 1-15 administration; type: functional; conditions: route oral
# Method in brief: (§2)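 Nude mice (NCr nu/nu), 6–8 per group, 18–22 g, tumor fragments implanted in right axilla on day 0 (A431, C6, MCF-7, or NIH3T3 carrying human PDGF receptor), dosed by average cage weight; vehicle 50 mM sodium lactate buffer pH 4.0 unless suspended in 0.5% methyl cellulose. %T/C = median treated/median control tumor mass ×100, last therapy day.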
# C6 [3] = test: C6 cell growth in soft agar with discontinued treatment; type: functional, cell-based, Rattus norvegicus; conditions: Rattus norvegicus, C6
# Method in brief: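 C6 rat glioma cells given 3-day exposure to a concentration series, then washed free of inhibitor and plated in drug-free soft agar; colonies stained and counted after two weeks. IC50; mean of two experiments, each in duplicate.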
# MCF7 [4] = test: Difference in days for treated (T) and control (C) MCF-7 cell tumors to reach 750 mg in mice at 5 mg/kg peroral dose, days 1-15 administration; type: functional, Mus musculus; conditions: route oral
# Method in brief: (§3)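 Nude mice (NCr nu/nu), 18–22 g, 6–8 per group, randomized and implanted with serially passaged tumor fragments in the right axilla on day 0. Dosed by average cage weight. Vehicle was 50 mM sodium lactate buffer, pH 4.0, or a 0.5% methyl cellulose suspension for one compound. Cisplatin was given in saline. T − C is the difference in days for treated and control tumors to reach 750 mg.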
# COLO 205 [5] = test: Weight change of COLO 205 cell tumors in mice at […] peroral dose, days 9-23 administration; type: functional, organism-based; parameters: dose 8.9 mg/kg; conditions: Mus musculus
# C6 [6] = test: Weight change of C6 glioma tumor cells in mice at 10 mg/kg peroral dose, days 1-15 administration; type: functional, Mus musculus; conditions: route oral
# Method in brief: (§4)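 Tumor-bearing nude mice (NCr nu/nu, 18–22 g, 6–8 per group) were implanted in the right axilla with tumor fragments on day 0 and dosed by average cage weight. Vehicle was 50 mM sodium lactate pH 4.0, or 0.5% methyl cellulose suspension; cisplatin was given in saline. Host body weight change is given as the maximum treatment-related weight loss.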
# C6 [7] = test: Inhibition of C6 cell proliferation in sulforhodamine B assay; type: functional, cell-based, Rattus norvegicus; conditions: Rattus norvegicus, C6
# Method in brief: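 C6 rat glioma cells (F10 Ham's, 15% horse serum, 2.5% fetal calf serum) seeded and allowed 24 h to attach, then given serial 2-fold compound dilutions; 4 d at 37 °C, 5% CO2; growth read by sulforhodamine B staining. IC50; mean of two experiments, each in triplicate.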
# SK-OV-3 [8] = test: Difference in days for treated (T) and control (C) SKOV-3 cell tumors to reach 750 mg in mice at […] peroral dose, days 15-29 administration; type: functional; conditions: route oral
# [9] = target: Fibroblast growth factor receptor 1 (Homo sapiens, UniProt P11362); test: Inhibition of fibroblast growth factor receptor (FGFr)
# Method in brief: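 Recombinant kinases (PDGFr-β, FGFr-1, c-Src), enzyme inhibition IC50. Mean of at least two separate determinations, each done in triplicate; replicate values typically varied under 30%.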
# C6 [10] = test: Net reduction in tumor burden between first and last treatments of C6 glioma cell tumors in mice at 10 mg/kg peroral dose, days 1-15 administration; type: functional, Mus musculus; conditions: route oral; method in brief: as §1
# Mus musculus [11] = test: Difference in days for treated (T) and control (C) PDGF-transfected mouse fibroblast tumors to reach 750 mg in mice at 12 mg/kg peroral dose, days 1-15 administration; type: functional; conditions: route oral; method in brief: as §3
# A-431 [12] = test: Net reduction in tumor burden between first and last treatments of A431 cell tumors in mice at 5 mg/kg peroral dose, days 7-21 administration; type: functional, Mus musculus; conditions: route oral; method in brief: as §1
# COLO 205 [13] = test: Difference in days for treated (T)and control (C) COLO 205 cell tumors to reach 750 mg in mice at […] peroral dose, days 9-23 administration; type: functional, Mus musculus; conditions: route oral
# NIH3T3 [14] = test: Inhibition of NIH3T3 proliferation by sulforhodamine B assay; type: functional, cell-based, Mus musculus; conditions: Mus musculus, NIH3T3
# HT-29 [15] = test: Weight change of HT-29 cell tumors in mice at […] peroral dose, days 15-29 administration; type: functional, organism-based; parameters: dose 8.3 mg/kg; conditions: Mus musculus
# [16] = target: Platelet-derived growth factor receptor (Mus musculus, UniProt P05622+P26618); test: Inhibition of PDGF-induced autophosphorylation of PDGF-R in NIH3T3 cells
# C6 [17] = test: Ratio of treated and control C6 glioma cell tumor mass in mice at 10 mg/kg peroral dose, days 1-15 administration; type: functional, Mus musculus; conditions: route oral; method in brief: as §2
# C6 [18] = test: C6 cell growth in soft agar with continuous treatment; type: functional, cell-based, Rattus norvegicus; conditions: Rattus norvegicus, C6
# Method in brief: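 C6 rat glioma cells (F10 Ham's with 15% horse serum, 2.5% fetal calf serum) exposed 3 days to a concentration series, then plated in soft agar with compound still present at the same concentration; colonies stained and counted after two weeks. IC50; mean of two experiments, each in duplicate.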
# A-431 [19] = test: Ratio of treated and control A431 cell tumor mass in mice at 5 mg/kg peroral dose, days 7-21 administration; type: functional, Mus musculus; conditions: route oral; method in brief: as §2
# [20] = target: Platelet-derived growth factor receptor (PDGFr) (Rattus norvegicus, UniProt P20786+Q05030); test: Inhibition of PDGF-induced autophosphorylation of PDGF-R in C6 cells
# HT-29 [21] = test: Difference in days for treated (T) and control (C) HT-29 cell tumors to reach 750 mg in mice at […] peroral dose, days 15-29 administration; type: functional, Mus musculus; conditions: route oral
# [22] = target: Platelet-derived growth factor receptor beta (Mus musculus, UniProt P05622); test: Inhibitory concentration was evaluated against Platelet-derived growth factor receptor beta (PDGFr) tyrosine kinase
# [23] = target: Proto-oncogene tyrosine-protein kinase Src (Gallus gallus, UniProt P00523); test: Inhibition of avian c-Src tyrosine kinase
# COLO 205 [24] = test: Net reduction in tumor burden between first and last treatments of COLO 205 cell tumors in mice at […] peroral dose, days 9-23 administration; type: functional, Mus musculus; conditions: route oral
# NIH3T3 [25] = test: Growth of NIH3T3 cell colonies in soft agar with continuous treatment; type: functional, cell-based; conditions: Mus musculus
# Method in brief: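 Soft agar cloning used PDGF-B-transfected NIH3T3 (NIH3T3/PDGF) cells. Cells were exposed 3 days to a concentration series, then plated in soft agar with the matching compound concentration kept present. Colonies were stained and counted after two weeks. IC50; mean of two experiments, each in duplicate.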
# MCF7 [26] = test: Weight change for MCF-7 cell tumors in mice at 5 mg/kg peroral dose, days 1-15 administration; type: functional, organism-based; parameters: dose 5 mg/kg; conditions: Mus musculus; method in brief: as §4
# C6 [27] = test: Difference in days for treated (T) and control (C) C6 glioma cell tumors to reach 750 mg in mice at 10 mg/kg peroral dose, days 1-15 administration; type: functional, Mus musculus; conditions: route oral; method in brief: as §3
# Mus musculus [28] = test: Net reduction in tumor burden between the first and last treatments of PDGF-transfected fibroblast cells in mice at 12 mg/kg peroral dose, days 1-15 administration; type: functional; conditions: route oral; method in brief: as §1
# COLO 205 [29] = test: Ratio of treated and control COLO 205 cell tumor mass in mice at […] peroral dose, days 9-23 administration; type: functional, Mus musculus; conditions: route oral
# NIH3T3 [30] = test: Growth of NIH3T3 cell colonies in soft agar with discontinued treatment; type: functional, cell-based; conditions: Mus musculus
# Method in brief: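 PDGF-B-transfected NIH3T3 (NIH3T3/PDGF) cells exposed 3 days to a concentration series, washed free of inhibitor, plated in drug-free soft agar; colonies stained and counted after two weeks. IC50; mean of two experiments, each in duplicate.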
# SK-OV-3 [31] = test: Ratio of treated and control SKOV-3 cell tumor mass in mice at […] peroral dose, days 15-29 administration; type: functional; conditions: route oral
# A-431 [32] = test: Weight change of A431 cell tumors in mice at 5 mg/kg peroral dose, days 7-21 administration; type: functional, Mus musculus; conditions: route oral; method in brief: as §4
# Mus musculus [33] = test: Weight change in PDGF-transfected mouse fibroblasts in mice at 12 mg/kg peroral dose, days 1-15 administration; type: functional; conditions: route oral; method in brief: as §4
# MCF7 [34] = test: Ratio of treated and control MCF-7 tumor mass in mice at 5 mg/kg peroral dose, days 1-15 administration; type: functional, Mus musculus; conditions: route oral; method in brief: as §2
# A-431 [35] = test: Difference in days for treated (T) and control (C) A431 cell tumors to reach 750 mg in mice at 5 mg/kg peroral dose, days 7-21 administration; type: functional, Mus musculus; conditions: route oral; method in brief: as §3
# SK-OV-3 [36] = test: Weight change of SK-OV-3 cell tumors in mice at […] peroral dose, days 15-29 administration; type: functional, organism-based; parameters: dose 8.9 mg/kg
# Fibroblast growth factor receptor 1, sequence (P11362 whole entry): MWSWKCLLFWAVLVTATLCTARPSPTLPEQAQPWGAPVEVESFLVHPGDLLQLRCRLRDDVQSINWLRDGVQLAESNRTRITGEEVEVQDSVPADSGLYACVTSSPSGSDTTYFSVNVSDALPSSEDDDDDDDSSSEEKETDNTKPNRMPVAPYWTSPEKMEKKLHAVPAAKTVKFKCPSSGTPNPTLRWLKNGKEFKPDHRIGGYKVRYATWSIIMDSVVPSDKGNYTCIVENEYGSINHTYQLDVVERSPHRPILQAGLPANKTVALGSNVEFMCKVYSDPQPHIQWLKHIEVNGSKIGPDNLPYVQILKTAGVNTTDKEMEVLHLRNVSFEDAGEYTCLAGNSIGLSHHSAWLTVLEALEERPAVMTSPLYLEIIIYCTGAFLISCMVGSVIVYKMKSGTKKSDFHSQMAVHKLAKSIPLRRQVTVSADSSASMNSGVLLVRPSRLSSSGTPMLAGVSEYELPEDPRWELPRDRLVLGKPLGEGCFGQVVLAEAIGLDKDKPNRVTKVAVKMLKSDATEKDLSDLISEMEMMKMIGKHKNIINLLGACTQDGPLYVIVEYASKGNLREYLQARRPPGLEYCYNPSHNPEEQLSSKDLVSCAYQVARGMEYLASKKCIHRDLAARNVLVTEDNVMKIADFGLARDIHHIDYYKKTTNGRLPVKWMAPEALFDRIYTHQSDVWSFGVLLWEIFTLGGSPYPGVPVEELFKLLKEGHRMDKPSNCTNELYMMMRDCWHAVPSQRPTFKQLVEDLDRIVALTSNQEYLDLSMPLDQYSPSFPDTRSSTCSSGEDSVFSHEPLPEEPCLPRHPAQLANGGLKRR
# Platelet-derived growth factor receptor beta, sequence (P05622 whole entry): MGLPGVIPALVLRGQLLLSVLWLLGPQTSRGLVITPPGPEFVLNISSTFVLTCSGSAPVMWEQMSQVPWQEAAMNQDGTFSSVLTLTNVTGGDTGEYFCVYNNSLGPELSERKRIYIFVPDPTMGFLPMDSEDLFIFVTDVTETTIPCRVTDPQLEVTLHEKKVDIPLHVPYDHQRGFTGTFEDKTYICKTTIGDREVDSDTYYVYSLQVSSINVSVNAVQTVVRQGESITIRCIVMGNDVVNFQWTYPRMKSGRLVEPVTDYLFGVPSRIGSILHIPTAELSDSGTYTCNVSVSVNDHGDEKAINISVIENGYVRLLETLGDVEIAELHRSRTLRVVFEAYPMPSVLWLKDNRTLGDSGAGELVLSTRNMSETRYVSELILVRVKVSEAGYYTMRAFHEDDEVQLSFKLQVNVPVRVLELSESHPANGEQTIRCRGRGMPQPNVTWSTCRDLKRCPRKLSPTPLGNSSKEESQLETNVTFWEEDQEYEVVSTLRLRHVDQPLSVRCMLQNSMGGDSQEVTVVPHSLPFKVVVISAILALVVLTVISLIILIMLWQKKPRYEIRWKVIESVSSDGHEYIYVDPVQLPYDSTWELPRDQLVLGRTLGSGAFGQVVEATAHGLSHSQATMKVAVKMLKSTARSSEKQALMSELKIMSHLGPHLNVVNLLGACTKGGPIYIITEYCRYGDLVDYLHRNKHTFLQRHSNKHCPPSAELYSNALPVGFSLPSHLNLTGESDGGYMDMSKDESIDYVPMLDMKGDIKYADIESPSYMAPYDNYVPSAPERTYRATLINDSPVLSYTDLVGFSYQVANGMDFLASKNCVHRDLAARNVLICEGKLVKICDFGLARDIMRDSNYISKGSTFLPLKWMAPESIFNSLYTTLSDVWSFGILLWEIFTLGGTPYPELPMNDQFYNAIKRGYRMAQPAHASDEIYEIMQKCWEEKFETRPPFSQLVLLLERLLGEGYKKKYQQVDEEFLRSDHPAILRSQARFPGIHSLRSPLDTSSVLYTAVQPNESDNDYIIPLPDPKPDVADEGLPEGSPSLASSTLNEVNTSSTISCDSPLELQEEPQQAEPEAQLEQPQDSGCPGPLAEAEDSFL
structure (smiles),measurement,setting,value
CCN(CC)CCOc1ccc(Nc2ncc3cc(-c4c(Cl)cccc4Cl)c(=O)n(CC)c3n2)cc1,Net cell kill,MCF7 [1],0.2 log10
same,Ratio,Mus musculus [2],13%
same,IC50,C6 [3],0.4 µM
same,T-C,MCF7 [4],18.3 days
same,Weight change,COLO 205 [5],Weight gain
same,Weight change,C6 [6],-1.2 g
same,IC50,C6 [7],0.35 µM
same,T-C,SK-OV-3 [8],-0.8 days
same,IC50,[9],0.03 µM
same,Net cell kill,C6 [10],-0.9 log10
same,T-C,Mus musculus [11],5.9 days
same,Net cell kill,A-431 [12],-0.6 log10
same,T-C,COLO 205 [13],10.3 days
same,IC50,NIH3T3 [14],0.41 µM
same,Weight change,HT-29 [15],Weight gain
same,IC50,[16],0.0017 µM
same,Ratio,C6 [17],56%
same,IC50,C6 [18],0.12 µM
same,Ratio,A-431 [19],96%
same,IC50,[20],0.001 µM
same,T-C,HT-29 [21],-4.8 days
same,IC50,[22],0.15 µM
same,IC50,[23],0.017 µM
same,Net cell kill,COLO 205 [24],-0.2 log10
same,IC50,NIH3T3 [25],0.0015 µM
same,Weight change,MCF7 [26],Weight gain
same,T-C,C6 [27],3 days
same,Net cell kill,Mus musculus [28],-1.2 log10
same,Ratio,COLO 205 [29],57%
same,IC50,NIH3T3 [30],0.017 µM
same,Ratio,SK-OV-3 [31],106%
same,Weight change,A-431 [32],-2.7 g
same,Weight change,Mus musculus [33],-2.6 g
same,Ratio,MCF7 [34],51%
same,T-C,A-431 [35],3.3 days
same,Weight change,SK-OV-3 [36],Weight gain
